According to ChEMBL document CHEMBL1136621 (Bioorg Med Chem Lett, 2003):

Key:
[1] = biological target: Cytidine deaminase (Homo sapiens) (UniProt P32320); experiment: Susceptibility to Cyd deaminase at a substrate concentration of 2.0 mM
Cocaine esterase [2] = biological target: T1, Cocaine esterase (Homo sapiens, UniProt O00748); experiment: Susceptibility to carboxylesterase in human liver at a concentration 2.5 mM; assay type: tissue-based; settings: 2500 µM
T1 sequence (O00748 whole entry): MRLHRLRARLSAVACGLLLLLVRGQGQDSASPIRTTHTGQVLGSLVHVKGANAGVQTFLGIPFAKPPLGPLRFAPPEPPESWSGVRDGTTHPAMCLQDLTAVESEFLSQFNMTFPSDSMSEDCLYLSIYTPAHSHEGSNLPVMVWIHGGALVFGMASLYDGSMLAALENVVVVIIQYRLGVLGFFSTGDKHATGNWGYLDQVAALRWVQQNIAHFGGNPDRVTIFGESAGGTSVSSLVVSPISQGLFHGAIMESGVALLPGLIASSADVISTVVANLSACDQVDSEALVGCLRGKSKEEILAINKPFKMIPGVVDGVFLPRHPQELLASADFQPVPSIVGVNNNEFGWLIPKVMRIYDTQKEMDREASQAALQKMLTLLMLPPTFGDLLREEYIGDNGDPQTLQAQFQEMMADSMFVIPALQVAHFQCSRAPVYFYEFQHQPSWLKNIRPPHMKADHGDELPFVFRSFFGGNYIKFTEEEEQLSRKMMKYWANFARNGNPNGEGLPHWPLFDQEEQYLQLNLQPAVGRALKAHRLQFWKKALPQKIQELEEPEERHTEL
Method in brief: (§1)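 Crude enzyme extracts from human liver and intestine; substrate at 2.5 mM. Conversion rate expressed as nmol/mg protein/h. L/I is the ratio of the liver rate to the intestine rate.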

Cocaine esterase [3] = biological target: T1, Cocaine esterase; experiment: Susceptibility to carboxylesterase in human intestine at a concentration 2.5 mM; assay type: tissue-based; settings: 2500 µM; method in brief: as §1
[4] = tested on: carboxylesterase (Homo sapiens); experiment: Relative susceptibility to human carboxylesterase in liver and intestine (L/I ratio)
[5] = biological target: T2, Dihydropyrimidine dehydrogenase [NADP(+)] (Homo sapiens, UniProt Q12882); experiment: Inhibitory activity against dihydropyrimidine dehydrogenase (DPD)
T2 sequence (Q12882 whole entry): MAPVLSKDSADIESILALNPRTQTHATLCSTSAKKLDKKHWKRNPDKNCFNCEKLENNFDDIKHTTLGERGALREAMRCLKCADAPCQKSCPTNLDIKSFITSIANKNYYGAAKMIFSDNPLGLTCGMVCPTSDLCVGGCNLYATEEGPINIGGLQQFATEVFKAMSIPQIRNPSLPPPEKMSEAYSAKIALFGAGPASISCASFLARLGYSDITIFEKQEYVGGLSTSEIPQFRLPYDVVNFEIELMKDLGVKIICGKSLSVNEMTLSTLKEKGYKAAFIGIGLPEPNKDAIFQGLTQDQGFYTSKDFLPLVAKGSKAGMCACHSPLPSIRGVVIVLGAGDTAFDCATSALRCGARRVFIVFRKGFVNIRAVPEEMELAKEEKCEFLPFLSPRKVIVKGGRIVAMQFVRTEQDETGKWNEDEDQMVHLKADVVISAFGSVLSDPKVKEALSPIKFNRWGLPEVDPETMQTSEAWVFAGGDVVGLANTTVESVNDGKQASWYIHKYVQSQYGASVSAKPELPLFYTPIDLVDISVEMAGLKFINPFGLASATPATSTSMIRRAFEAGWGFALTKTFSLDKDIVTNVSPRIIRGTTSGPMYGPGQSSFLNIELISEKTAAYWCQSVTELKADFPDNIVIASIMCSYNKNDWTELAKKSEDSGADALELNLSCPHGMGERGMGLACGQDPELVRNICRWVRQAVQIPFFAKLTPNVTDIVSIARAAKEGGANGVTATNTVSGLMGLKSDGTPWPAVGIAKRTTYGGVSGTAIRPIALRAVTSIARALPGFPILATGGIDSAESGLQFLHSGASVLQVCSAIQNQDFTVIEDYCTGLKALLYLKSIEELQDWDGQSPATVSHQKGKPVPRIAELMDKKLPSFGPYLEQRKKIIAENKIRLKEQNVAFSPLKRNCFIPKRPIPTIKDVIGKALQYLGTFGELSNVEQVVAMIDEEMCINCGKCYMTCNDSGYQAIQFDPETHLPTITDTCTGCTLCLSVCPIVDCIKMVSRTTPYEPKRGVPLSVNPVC

[6] = biological target: T3, Thymidine phosphorylase (Homo sapiens) (UniProt P19971); experiment: Susceptibility to thymidine phosphorylase (ThdPase) at a substrate concentration of 1.0 mM
T3 sequence (whole entry): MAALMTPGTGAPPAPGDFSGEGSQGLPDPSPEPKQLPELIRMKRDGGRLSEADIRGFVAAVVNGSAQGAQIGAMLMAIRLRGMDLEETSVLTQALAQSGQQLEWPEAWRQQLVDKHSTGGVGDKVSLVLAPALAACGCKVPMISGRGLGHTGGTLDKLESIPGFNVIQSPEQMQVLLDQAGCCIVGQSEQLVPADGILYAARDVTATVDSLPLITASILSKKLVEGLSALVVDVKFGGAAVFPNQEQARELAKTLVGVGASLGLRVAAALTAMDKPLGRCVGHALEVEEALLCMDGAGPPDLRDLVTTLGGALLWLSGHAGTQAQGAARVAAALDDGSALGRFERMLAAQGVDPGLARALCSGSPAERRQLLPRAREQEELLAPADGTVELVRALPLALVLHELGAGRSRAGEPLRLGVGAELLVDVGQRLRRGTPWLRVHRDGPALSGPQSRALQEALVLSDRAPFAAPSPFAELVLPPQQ

[7] = Stability in serum determined 1 hour after treatment; assay type: ADME, cell-free; settings: read-out: Stability
Method in brief: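 Compound incubated in serum; stability reported as the percentage remaining after 1 h.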

Mus musculus [8] = experiment: Tumour concentration of 5-FU in HT-3 (human cervical cancer) xenograft mice at 33.7 mg/kg oral dose co-administered with 135 mg/kg Capecitabine; assay type: functional
[9] = Stability at pH 2.0-7.4 determined 2 hours after treatment; assay type: physicochemical; settings: buffer, read-out: Stability
Method in brief: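 Compound held in aqueous solution at pH 2.0–7.4 for 2 h at 37 °C. Stability reported as the percentage of compound remaining.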

Homo sapiens [10] = organism: Homo sapiens; experiment: Susceptibility to human intestine enzyme at a concentration 2.5 mM; assay type: functional; method in brief: as §1
Mus musculus [11] = experiment: Plasma concentration of 5-FU in HT-3 (human cervical cancer) xenograft mice at 33.7 mg/kg oral dose co-administered with 135 mg/kg Capecitabine; assay type: functional, organism-based
Homo sapiens [12] = organism: Homo sapiens; experiment: Susceptibility to human liver enzyme at a concentration 2.5 mM; assay type: functional; method in brief: as §1
[13] = Ratio of tumor and plasma 5-FU concentration in HT-3 (human cervical cancer) xenograft mice on co-administration with Capecitabine; assay type: functional
Mus musculus [14] = experiment: Tumour concentration of 5-FU in HT-3 (human cervical cancer) xenograft mice at 1.38 mg/kg oral dose co-administered with 135 mg/kg Capecitabine; assay type: functional
Mus musculus [15] = experiment: Tumour concentration of 5-FU in HT-3 (human cervical cancer) xenograft mice at 135 mg/kg oral dose; assay type: functional
Lung carcinoma cell line = experiment: Antitumor activity in human lung carcinoma; assay type: functional
Mus musculus [16] = experiment: Plasma concentration of 5-FU in HT-3 (human cervical cancer) xenograft mice at 135 mg/kg oral dose; assay type: functional, organism-based; parameters: dose 135 mg/kg

Cytidine deaminase (Homo sapiens), sequence (P32320 whole entry): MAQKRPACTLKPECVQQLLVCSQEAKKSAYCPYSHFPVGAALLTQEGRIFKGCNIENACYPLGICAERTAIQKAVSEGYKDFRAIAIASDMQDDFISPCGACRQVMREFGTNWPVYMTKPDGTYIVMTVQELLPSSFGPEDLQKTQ

C[C@H]1O[C@@H](n2cc(I)c(N)nc2=O)[C@H](O)[C@@H]1O
Relative susceptibility [1]: 0.33

CCCCCOC(=O)Nc1nc(=O)n([C@@H]2O[C@H](C)[C@@H](O)[C@H]2O)cc1I
Susceptibility (Cocaine esterase [2]): 90 nmol/mg protein/h | Susceptibility (Cocaine esterase [3]): 18 nmol/mg protein/h | Susceptibilty Ratio (Liver/Intestine) [4]: 5

C=Cc1cn([C@@H]2O[C@H](C)[C@@H](O)[C@H]2O)c(=O)nc1NC(=O)OCCCCC
Susceptibility (Cocaine esterase [2]): 110 nmol/mg protein/h | Susceptibility (Cocaine esterase [3]): < 5 nmol/mg protein/h | Susceptibilty Ratio (Liver/Intestine) [4]: > 22

O=c1[nH]cc(I)c(=O)[nH]1
IC50 [5]: 220 nM

C=Cc1cn([C@@H]2O[C@H](C)[C@@H](O)[C@H]2O)c(=O)nc1N
Relative susceptibility [1]: 0.14

N#Cc1c[nH]c(=O)[nH]c1=O
IC50 [5]: 200 nM

C#Cc1cn([C@@H]2O[C@H](C)C(O)[C@H]2O)c(=O)[nH]c1=O (single isomer, unassigned)
Relative susceptibility [6]: 5

C[C@H]1O[C@@H](n2cc(I)c(=O)[nH]c2=O)[C@H](O)C1O (single isomer, unassigned)
Relative susceptibility [6]: 2.3

C[C@H]1O[C@@H](n2cc(F)c(=O)[nH]c2=O)[C@H](O)C1O (single isomer, unassigned)
Relative susceptibility [6]: 1

C#Cc1cn([C@@H]2O[C@H](C)[C@@H](O)[C@H]2O)c(=O)nc1N
Relative susceptibility [1]: 0.034

C[C@H]1O[C@@H](n2cc(/C=C/c3ccccc3)c(=O)[nH]c2=O)[C@H](O)C1O (single isomer, unassigned)
Relative susceptibility [6]: < 0.01

C=Cc1cn([C@@H]2O[C@H](C)[C@@H](OC(C)=O)[C@H]2OC(C)=O)c(=O)nc1N
remaining at 1 h [7]: 61% | Tumour_[5-FU] (Mus musculus [8]): 13 nmol/g | remaining at 2 h [9]: 100% | Susceptibility (Homo sapiens [10]): 28 nmol/mg protein/h | Plasma [5-FU] (Mus musculus [11]): 1 nmol/mL | Susceptibility (Homo sapiens [12]): 130 nmol/mg protein/h | Ratio_tumour/plasma [13]: 13

C=Cc1cnc(O)nc1O
Tumour_[5-FU] (Mus musculus [14]): 12 nmol/g | IC50 [5]: 89 nM | Ratio_tumour/plasma [13]: 3.8

CCCCCOC(=O)Nc1nc(=O)n([C@@H]2O[C@H](C)[C@@H](O)[C@H]2O)cc1F [CAPECITABINE]
Susceptibility (Cocaine esterase [2]): 79 nmol/mg protein/h | Susceptibility (Cocaine esterase [3]): 5.3 nmol/mg protein/h | Tumour_[5-FU] (Mus musculus [15]): 3.5 nmol/g | Activity (Lung carcinoma cell line): 377 mg/kg | Plasma [5-FU] (Mus musculus [16]): 0.62 nmol/mL

O=c1[nH]cc(Cc2cccc(OCc3ccccc3)c2)c(=O)[nH]1
IC50 [5]: 97 nM

C#Cc1c[nH]c(=O)[nH]c1=O
IC50 [5]: 14 nM

C[C@H]1O[C@@H](n2cc(F)c(N)nc2=O)[C@H](O)[C@@H]1O
Relative susceptibility [1]: 1

Oc1ncc(/C=C/c2ccccc2)c(O)n1
IC50 [5]: 43 nM

C[C@H]1O[C@@H](n2cc(Cc3cccc(OCc4ccccc4)c3)c(=O)[nH]c2=O)[C@H](O)C1O (single isomer, unassigned)
Relative susceptibility [6]: < 0.01

C=Cc1cn([C@@H]2O[C@H](C)C(O)[C@H]2O)c(=O)[nH]c1=O (single isomer, unassigned)
Relative susceptibility [6]: 0.2

C[C@H]1O[C@@H](n2cc(C#N)c(=O)[nH]c2=O)[C@H](O)C1O (single isomer, unassigned)
Relative susceptibility [6]: < 0.01
